Measurements collected from several papers.
Compare with care: the assays were run in different laboratories.
Cell line: MCF7
Effect on: cell growth or viability

Compound	assay	conditions	IC50 [µM]
N.N.[Cl][Pt][Cl]	MTT	48 h	9.9
N.N.[Cl][Pt][Cl]	MTT	72 h	61.6
N.N.[Cl][Pt][Cl]	MTT		46.1
CC(=O)N[C@H]1[C@@H](O[C@@H]2O[C@H](C[C@@H](O)[C@H]3O[C@@H](n4ccc(=O)[nH]c4=O)[C@H](O)[C@@H]3O)[C@H](O)[C@H](O)[C@H]2NC(=O)/C=C/CCCCCCCCCC(C)C)O[C@H](CO)[C@@H](O)[C@@H]1O	WST-1		0.52
CC(=O)c1c(C)c2cnc(Nc3ccc(C4CCN(CCS(C)(=O)=O)CC4)cn3)nc2n(C2CCCC2)c1=O	ATP luminescence	72 h	0.143
Fc1ccc2c(-c3nc(Cc4ccccc4)cs3)nn(Cc3ccc(Cl)cc3Cl)c2c1		48 h	32.9
O=C(NCc1ccc(Cl)cc1)c1cn(Cc2ccc(Cl)cc2)c2ccc(Oc3ccccc3)cc2c1=O	MTT	24 h	481
C#CCn1c(C(=O)/C=C/c2ccc(F)cc2)nc2ccccc21	LDH	48 h	2.48
O=C(NCc1ccc(C(F)(F)F)cc1)c1cn(Cc2ccc(F)cc2)c2ccc(Oc3ccccc3)cc2c1=O	MTT	48 h	183
c1ccc([Se][Au]=[c]2n(C3CCCCC3)ccn2C2CCCCC2)cc1	crystal violet		1
O=C(NCc1ccc(F)cc1)c1cn(Cc2ccc(F)cc2)c2ccc(Oc3ccccc3)cc2c1=O	MTT	48 h	327
COc1c(C)c2c(c(O)c1C/C=C(\C)CCC(=O)O)C(=O)OC2			0.741
O=C(NCc1ccc(C(F)(F)F)cc1)c1cn(Cc2ccc(Cl)cc2)c2ccc(Oc3ccccc3)cc2c1=O	MTT	48 h	109
CC[C@@]1(O)C(=O)OCc2c1cc1n(c2=O)Cc2cc3ccccc3nc2-1	SRB	48 h	0.067
Cc1ccc(CNC(=O)c2cn(Cc3ccc(Cl)cc3)c3ccc(Oc4ccccc4)cc3c2=O)cc1	MTT	24 h	> 500
CC[C@H](C)[C@@H]([C@@H](CC(=O)N1CCC[C@H]1[C@H](OC)[C@@H](C)C(=O)N[C@H](C)[C@@H](O)c1ccccc1)OC)N(C)C(=O)[C@@H](NC(=O)[C@@H](NC)C(C)C)C(C)C	CCK-8		0.0106
